Measured values published in ChEMBL document CHEMBL4346672, “Antimicrobial and KPC/AmpC inhibitory activity of functionalized benzosiloxaboroles” (Eur J Med Chem, 2019).
Values after ≈ are worked out from the molar mass of the structure shown. Active and inactive are the calls of the source. No cut-off for these calls is given here.

system: Proteus mirabilis; test: Antibacterial activity against Proteus mirabilis ATCC 12453 assessed as diameter of zone inhibition measured after 18 hrs by CLSI disc diffusion method; type: functional; conditions: not given
Method in brief: (§1)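 Disc diffusion on Mueller-Hinton II agar. Compounds dissolved in DMSO. Strains stored at -80 °C and subcultured twice on tryptic soy agar before testing. Inhibition zones read after 35 °C, 18 h.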

Structure (SMILES) | diameter of the inhibition zone (DIZ)
C[Si]1(C)OB(O)c2c(F)c3c(c(F)c21)B(O)OC3 | inactive

system: Enterococcus faecalis; test: Antibacterial activity against Enterococcus faecalis ATCC 29212 measured after 18 hrs by CLSI broth dilution method; type: functional; conditions: ATCC 29212, 18 h
Method in brief: (§2)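 Broth MIC in Mueller-Hinton II broth following CLSI, compounds dissolved in DMSO. Strains subcultured twice on tryptic soy agar before testing. Growth read after 35 °C, 18 h.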

Structure (SMILES) | MIC [µg/mL]
C[Si]1(C)OB(O)c2c(F)c3c(c(F)c21)B(O)OC3 | 25 (≈ 92.6 µM)

system: Bordetella bronchiseptica; test: Antibacterial activity against Bordetella bronchiseptica ATCC 4617 measured after 18 hrs by CLSI broth dilution method; type: functional; conditions: ATCC 4617, 18 h; method in brief: as §2

Structure (SMILES) | MIC [µg/mL]
C[Si]1(C)OB(O)c2c(F)c3c(c(F)c21)B(O)OC3 | 100 (≈ 371 µM)

system: Klebsiella pneumoniae; test: Antibacterial activity against Klebsiella pneumoniae ATCC 13883 measured after 18 hrs by CLSI broth dilution method; type: functional; conditions: ATCC 13883, 18 h; method in brief: as §2

Structure (SMILES) | MIC [µg/mL]
C[Si]1(C)OB(O)c2c(F)c3c(c(F)c21)B(O)OC3 | 200 (≈ 741 µM)

system: Enterococcus faecium; test: Antibacterial activity against Enterococcus faecium ATCC 6057 assessed as diameter of zone inhibition measured after 18 hrs by CLSI disc diffusion method; type: functional; conditions: not given; method in brief: as §1

Structure (SMILES) | diameter of the inhibition zone (DIZ) [mm]
C[Si]1(C)OB(O)c2c(F)c3c(c(F)c21)B(O)OC3 | 28

system: Proteus mirabilis; test: Antibacterial activity against Proteus mirabilis ATCC 12453 measured after 18 hrs by CLSI broth dilution method; type: functional; conditions: ATCC 12453, 18 h; method in brief: as §2

Structure (SMILES) | MIC [µg/mL]
C[Si]1(C)OB(O)c2c(F)c3c(c(F)c21)B(O)OC3 | 200 (≈ 741 µM)

system: Acinetobacter baumannii; test: Antibacterial activity against Acinetobacter baumannii ATCC 19606 assessed as diameter of zone inhibition measured after 18 hrs by CLSI disc diffusion method; type: functional; conditions: not given; method in brief: as §1

Structure (SMILES) | diameter of the inhibition zone (DIZ) [mm]
C[Si]1(C)OB(O)c2c(F)c3c(c(F)c21)B(O)OC3 | 15

system: Klebsiella pneumoniae; test: Antibacterial activity against Klebsiella pneumoniae ATCC 13883 assessed as fold reduction of MIC in presence of efflux pump inhibitor PAbetaN incubated for 18 hrs by broth microdilution method; type: functional; conditions: not given
Method in brief: (§3)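 MICs determined with and without PAβN at 50 mg/L in Mueller-Hinton broth containing 1 mM MgSO₄. 2-fold serial dilutions per CLSI. Fold change taken from the paired MICs after 35 °C, 18 h.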

Structure (SMILES) | fold change (FC)
C[Si]1(C)OB(O)c2c(F)c3c(c(F)c21)B(O)OC3 | 16

system: Bacillus subtilis; test: Antibacterial activity against Bacillus subtilis ATCC 6633 assessed as diameter of zone inhibition measured after 18 hrs by CLSI disc diffusion method; type: functional; conditions: not given; method in brief: as §1

Structure (SMILES) | diameter of the inhibition zone (DIZ) [mm]
C[Si]1(C)OB(O)c2c(F)c3c(c(F)c21)B(O)OC3 | 29

system: Candida parapsilosis; test: Antifungal activity against Candida parapsilosis ATCC 22019 assessed as decrease in fungal cell growth at 0.78 to 12.5 mg/L incubated for 24 hrs by CLSI broth dilution method; type: functional; conditions: Lodderomyces parapsilosis, ATCC 22019, 24 h
Method in brief: (§4)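 Yeast broth dilution in RPMI 1640 with 2% glucose, compounds in DMSO. Yeasts pre-grown on Sabouraud dextrose agar. Growth read after 35 °C, 24 h.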

Structure (SMILES) | MIC [µg/mL]
C[Si]1(C)OB(O)c2c(F)c3c(c(F)c21)B(O)OC3 | > 400

system: Serratia marcescens; conditions: ATCC 13880

Structure (SMILES) | DIZ
C[Si]1(C)OB(O)c2c(F)c3c(c(F)c21)B(O)OC3 | inactive

system: Pichia kudriavzevii; test: Antifungal activity against Candida krusei ATCC 6258 assessed as diameter of zone inhibition incubated for 24 hrs by CLSI disc diffusion method; type: functional; conditions: not given
Method in brief: (§5)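 Yeast disc diffusion on Mueller-Hinton agar supplemented with 2% glucose and 0.5 mg/L methylene blue. Compounds in DMSO. Yeasts subcultured on Sabouraud dextrose agar before testing. Zones read after 35 °C, 24 h.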

Structure (SMILES) | diameter of the inhibition zone (DIZ)
C[Si]1(C)OB(O)c2c(F)c3c(c(F)c21)B(O)OC3 | inactive

system: Serratia marcescens; test: Antibacterial activity against Serratia marcescens ATCC 13880 measured after 18 hrs by CLSI broth dilution method; type: functional; conditions: ATCC 13880, 18 h; method in brief: as §2

Structure (SMILES) | MIC [µg/mL]
C[Si]1(C)OB(O)c2c(F)c3c(c(F)c21)B(O)OC3 | 400 (≈ 1480 µM)

system: Escherichia coli; test: Antibacterial activity against Escherichia coli ATCC 25922 assessed as diameter of zone inhibition measured after 18 hrs by CLSI disc diffusion method; type: functional; conditions: not given; method in brief: as §1

Structure (SMILES) | diameter of the inhibition zone (DIZ)
C[Si]1(C)OB(O)c2c(F)c3c(c(F)c21)B(O)OC3 | inactive

system: Candida albicans; test: Antifungal activity against Candida albicans ATCC 90028 assessed as diameter of zone inhibition incubated for 24 hrs by CLSI disc diffusion method; type: functional; conditions: not given; method in brief: as §5

Structure (SMILES) | diameter of the inhibition zone (DIZ)
C[Si]1(C)OB(O)c2c(F)c3c(c(F)c21)B(O)OC3 | inactive

system: Acinetobacter baumannii; test: Antibacterial activity against Acinetobacter baumannii ATCC 19606 measured after 18 hrs by CLSI broth dilution method; type: functional; conditions: ATCC 19606, 18 h; method in brief: as §2

Structure (SMILES) | MIC [µg/mL]
C[Si]1(C)OB(O)c2c(F)c3c(c(F)c21)B(O)OC3 | 400 (≈ 1480 µM)

system: Klebsiella pneumoniae; conditions: ATCC 13883

Structure (SMILES) | DIZ
C[Si]1(C)OB(O)c2c(F)c3c(c(F)c21)B(O)OC3 | inactive

system: Bordetella bronchiseptica; test: Antibacterial activity against Bordetella bronchiseptica ATCC 4617 assessed as diameter of zone inhibition measured after 18 hrs by CLSI disc diffusion method; type: functional; conditions: not given; method in brief: as §1

Structure (SMILES) | diameter of the inhibition zone (DIZ)
C[Si]1(C)OB(O)c2c(F)c3c(c(F)c21)B(O)OC3 | inactive

system: Enterococcus faecalis; test: Antibacterial activity against Enterococcus faecalis ATCC 29212 assessed as diameter of zone inhibition measured after 18 hrs by CLSI disc diffusion method; type: functional; conditions: not given; method in brief: as §1

Structure (SMILES) | diameter of the inhibition zone (DIZ) [mm]
C[Si]1(C)OB(O)c2c(F)c3c(c(F)c21)B(O)OC3 | 28

system: Stenotrophomonas maltophilia; test: Antibacterial activity against Stenotrophomonas maltophilia ATCC 13637 assessed as fold reduction of MIC in presence of efflux pump inhibitor PAbetaN incubated for 18 hrs by broth microdilution method; type: functional; conditions: not given; method in brief: as §3

Structure (SMILES) | fold change (FC)
C[Si]1(C)OB(O)c2c(F)c3c(c(F)c21)B(O)OC3 | 8

system: Stenotrophomonas maltophilia; test: Antibacterial activity against Stenotrophomonas maltophilia ATCC 13637 measured after 18 hrs by CLSI broth dilution method; type: functional; conditions: ATCC 13637, 18 h; method in brief: as §2

Structure (SMILES) | MIC [µg/mL]
C[Si]1(C)OB(O)c2c(F)c3c(c(F)c21)B(O)OC3 | 50 (≈ 185 µM)

system: Burkholderia cepacia; test: Antibacterial activity against Burkholderia cepacia ATCC 25416 assessed as diameter of zone inhibition measured after 18 hrs by CLSI disc diffusion method; type: functional; conditions: not given; method in brief: as §1

Structure (SMILES) | diameter of the inhibition zone (DIZ) [mm]
C[Si]1(C)OB(O)c2c(F)c3c(c(F)c21)B(O)OC3 | 23

system: Meyerozyma guilliermondii; test: Antifungal activity against Candida guilliermondii IBA 155 assessed as diameter of zone inhibition incubated for 24 hrs by CLSI disc diffusion method; type: functional; conditions: not given; method in brief: as §5

Structure (SMILES) | diameter of the inhibition zone (DIZ)
C[Si]1(C)OB(O)c2c(F)c3c(c(F)c21)B(O)OC3 | inactive

system: not listed separately; test: Dissociation constant, pKa1 of compound in 0.1 M NaOH by potentiometric analysis; type: physicochemical; conditions: not given

Structure (SMILES) | pKa
C[Si]1(C)OB(O)c2c(F)c3c(c(F)c21)B(O)OC3 | 4.7

system: Staphylococcus aureus; test: Antibacterial activity against Staphylococcus aureus ATCC 6538P measured after 18 hrs by CLSI broth dilution method; type: functional; conditions: not given; method in brief: as §2

Structure (SMILES) | MIC [µg/mL]
C[Si]1(C)OB(O)c2c(F)c3c(c(F)c21)B(O)OC3 | 6.25 (≈ 23.2 µM)

system: Candida tropicalis; test: Antifungal activity against Candida tropicalis IBA 171 assessed as diameter of zone inhibition incubated for 24 hrs by CLSI disc diffusion method; type: functional; conditions: not given; method in brief: as §5

Structure (SMILES) | diameter of the inhibition zone (DIZ)
C[Si]1(C)OB(O)c2c(F)c3c(c(F)c21)B(O)OC3 | inactive

system: Enterobacter cloacae; test: Antibacterial activity against Enterobacter cloacae DSM 6234 measured after 18 hrs by CLSI broth dilution method; type: functional; conditions: DSM 6234, 18 h; method in brief: as §2

Structure (SMILES) | MIC [µg/mL]
C[Si]1(C)OB(O)c2c(F)c3c(c(F)c21)B(O)OC3 | 200 (≈ 741 µM)

system: Staphylococcus epidermidis; test: Antibacterial activity against Staphylococcus epidermidis ATCC 12228 assessed as diameter of zone inhibition measured after 18 hrs by CLSI disc diffusion method; type: functional; conditions: not given; method in brief: as §1

Structure (SMILES) | diameter of the inhibition zone (DIZ) [mm]
C[Si]1(C)OB(O)c2c(F)c3c(c(F)c21)B(O)OC3 | 35

system: Escherichia coli; test: Antibacterial activity against Escherichia coli ATCC 25922 assessed as fold reduction of MIC in presence of efflux pump inhibitor PAbetaN incubated for 18 hrs by CLSI broth microdilution method; type: functional; conditions: not given; method in brief: as §3

Structure (SMILES) | fold change (FC)
C[Si]1(C)OB(O)c2c(F)c3c(c(F)c21)B(O)OC3 | 8

system: Proteus mirabilis; test: Antibacterial activity against Proteus mirabilis ATCC 12453 assessed as fold reduction of MIC in presence of efflux pump inhibitor PAbetaN incubated for 18 hrs by broth microdilution method; type: functional; conditions: not given; method in brief: as §3

Structure (SMILES) | fold change (FC)
C[Si]1(C)OB(O)c2c(F)c3c(c(F)c21)B(O)OC3 | 4

system: Pseudomonas aeruginosa; test: Antibacterial activity against Pseudomonas aeruginosa ATCC 27853 measured after 18 hrs by CLSI broth dilution method; type: functional; conditions: ATCC 27853, 18 h; method in brief: as §2

Structure (SMILES) | MIC [µg/mL]
C[Si]1(C)OB(O)c2c(F)c3c(c(F)c21)B(O)OC3 | > 400

system: Burkholderia cepacia; test: Antibacterial activity against Burkholderia cepacia ATCC 25416 measured after 18 hrs by CLSI broth dilution method; type: functional; conditions: ATCC 25416, 18 h; method in brief: as §2

Structure (SMILES) | MIC [µg/mL]
C[Si]1(C)OB(O)c2c(F)c3c(c(F)c21)B(O)OC3 | 50 (≈ 185 µM)

system: Staphylococcus aureus; test: Antibacterial activity against Staphylococcus aureus ATCC 6538P assessed as diameter of zone inhibition measured after 18 hrs by CLSI disc diffusion method; type: functional; conditions: not given; method in brief: as §1

Structure (SMILES) | diameter of the inhibition zone (DIZ) [mm]
C[Si]1(C)OB(O)c2c(F)c3c(c(F)c21)B(O)OC3 | 30

system: Enterococcus faecium; test: Antibacterial activity against Enterococcus faecium ATCC 6057 measured after 18 hrs by CLSI broth dilution method; type: functional; conditions: ATCC 6057, 18 h; method in brief: as §2

Structure (SMILES) | MIC [µg/mL]
C[Si]1(C)OB(O)c2c(F)c3c(c(F)c21)B(O)OC3 | 25 (≈ 92.6 µM)

system: Candida parapsilosis; test: Antifungal activity against Candida parapsilosis ATCC 22019 assessed as diameter of zone inhibition incubated for 24 hrs by CLSI disc diffusion method; type: functional; conditions: not given; method in brief: as §5

Structure (SMILES) | diameter of the inhibition zone (DIZ)
C[Si]1(C)OB(O)c2c(F)c3c(c(F)c21)B(O)OC3 | inactive

system: Meyerozyma guilliermondii; test: Antifungal activity against Candida guilliermondii IBA 155 assessed as decrease in fungal cell growth at 0.78 to 12.5 mg/L incubated for 24 hrs by CLSI broth dilution method; type: functional; conditions: IBA 155, 24 h; method in brief: as §4

Structure (SMILES) | MIC [µg/mL]
C[Si]1(C)OB(O)c2c(F)c3c(c(F)c21)B(O)OC3 | > 400
